In PMC10962275 (Pharmacological research, 2024):
Converted amounts (≈) assume the structure as drawn. Read-outs that look alike come from different tables or passages of the source.

Key:
[1] = tested on: NFκB; test: NFκB-driven luciferase reporter assay, NF90-8 cells; format: cell-based; conditions: Homo sapiens, 24 h, read-out: NFκB Luciferase 24 hr EC50±SE (μM)
Outline: (§1)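 Pa03C and NF90–8 cells carrying an NFκB-driven GFP-luciferase reporter, checked for induction by TNF-α. Seeded, then treated 24 h later with increasing test compound doses in 5% FBS medium for 24 h. Luciferase measured by One-Glo, with parallel alamarBlue viability. Mean ± SEM, n > 2 biological repeats.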

[2] = Plasma stability, human plasma; format: in vitro ADME
Outline: (§2)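 Human or mouse plasma pre-warmed to 37 °C and added to dried test compound (1 μM) held on a 37 °C heat block. Stopped with cold acetonitrile at 0, 5, 10, 20, 40 and 60 min. Processed samples reconstituted in acetonitrile and analysed by HPLC.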

[3] = In vivo PK in mouse; conditions: plasma; for clearance: iv; for AUC(0-inf) / Cmax / half-life: po, 25 mg/kg
[4] = tested on: HIF1α; test: HIF1α-driven luciferase reporter assay, Pa03C cells, 1% hypoxia; format: cell-based; conditions: Homo sapiens, 24 h, read-out: HIF1α Luciferase 24 hr EC50 ± SE (μM)
Outline: as §1, with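 “a HIF1α-driven” for “an NFκB-driven”, “hypoxia.” for “TNF-α.”, “h under 1% hypoxia.” for “h.”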

[5] = Chemical stability in enabling vehicle PKT; format: physicochemical
[6] = molecular target: APE1 (Homo sapiens, UniProt P27695); test: Kinetic fluorescence based APE1 endonuclease; format: biochemical
Outline: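 Recombinant APE1 at 0.07–0.1 nM, tuned before each run for a linear signal, cleaves a double-stranded oligo with a 6-FAM-labelled strand carrying a tetrahydrofuran AP-site mimic and a DABCYL-quenched complement. Read 495/530 over a 5 min kinetic read at 37 °C. A known repair inhibitor serves as reference, also at 20 μM.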

[7] = Phase 1 metabolic stability, mouse liver microsomes; format: in vitro ADME; conditions: pH 7.4
Outline: (§3)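 Test compound (1 μM) dried under nitrogen, then mixed with human or mouse liver S9 or microsomes (20 mg/mL stock) in phosphate buffer pH 7.4 with 5 mM MgCl2. Reaction started with NADPH (4 mM stock), shaken at 400 rpm. Sampled at 0, 5, 10, 20, 40 and 60 min and quenched with ice-cold acetonitrile; analysed by HPLC.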

[8] = tested on: NFκB and HIF1α; test: Ref-1-regulated transcription factor driven luciferase activity; format: cell-based, human; conditions: Pa03C and NF90–8 cells, 24 h
[9] = tested on: NFκB; test: NFκB-driven luciferase reporter assay, Pa03C cells; format: cell-based; conditions: Homo sapiens, 24 h, read-out: NFκB Luciferase 24 hr EC50 ± SE (μM)
Outline: as §1

[10] = Phase 1 metabolic stability, human liver S9; format: in vitro ADME; conditions: liver S9, pH 7.4
Outline: as §3

[11] = tested on: NFκB; test: NFκB luciferase reporter assay; format: cell-based, human; conditions: for IC50: Homo sapiens, Pa03C, read-out: NFκB (IC50 mM)
Outline: as §1

[12] = molecular target: T1, Ref-1 (39–318/C138A) (Homo sapiens, UniProt P27695, C138A); test: WaterLOGSY NMR; format: binding; conditions: 20 μM Ref-1, 200 μM compound
Outline: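 WaterLOGSY spectra acquired with 1.5 s mixing time, 128 scans, 10 ppm sweep width, 1.58 s acquisition time and 5 s relaxation delay. Data multiplied by an exponential function with 1 Hz line broadening before Fourier transformation.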

[13] = tested on: HIF1α; test: HIF1α-driven luciferase reporter assay, NF90-8 cells, 1% hypoxia; format: cell-based; conditions: Homo sapiens, 24 h, read-out: HIF1α Luciferase 24 hr EC50±SE (μM)
Outline: as §1, with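 “a HIF1α-driven” for “an NFκB-driven”, “hypoxia.” for “TNF-α.”, “h under 1% hypoxia.” for “h.”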

[14] = tested on: CAF19 cells; test: 3D co-culture spheroid assay, CAFs; format: cell-based; conditions: Homo sapiens, Pa03C, read-out: 3D CAF19 EC50 (mM)
Outline: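 Pa03C (TdTomato-labelled) and CAF19 (EGFP-labelled) plated together at 1:4 in ultra-low-attachment plates to form spheroids. Treated on days 4, 8 and 12 with rising test compound levels in medium containing 5% serum and 3% growth-factor-reduced Matrigel. Fluorescence intensity read by high-content imaging on days 4, 8, 12 and 14. Mean ± SE, n > 3.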

[15] = Plasma stability, mouse plasma; format: in vitro ADME
Outline: as §2

[16] = Phase 1 metabolic stability, mouse liver S9; format: in vitro ADME; conditions: liver S9, pH 7.4
Outline: as §3

[17] = Thermodynamic solubility; format: physicochemical; conditions: thermodynamic from solid; for solubility thermodynamic at 24 h: 37 °C; for solubility thermodynamic: phosphate buffer, pH 6.8, aqueous buffer
[18] = CaCO2 bidirectional permeability; format: in vitro ADME; conditions: human, Caco-2
[19] = tested on: Pa03C cells; test: 3D co-culture spheroid assay, tumor cells; format: cell-based; conditions: Homo sapiens; for EC50: read-out: 3D tumor(Pa03C) EC50 (mM); for IC50: read-out: cell killing effect in the 3D spheroid assay
[20] = molecular target: Ref-1 (Homo sapiens, UniProt P27695); test: Redox EMSA; format: biochemical
[21] = Phase 1 metabolic stability, human liver microsomes; format: in vitro ADME; conditions: pH 7.4
Outline: as §3

[22] = molecular target: T1, Ref-1 (39–318/C138A); conditions: ref [25]; cited from earlier work
[23] = preclinical models; cited from earlier work
[24] = tested on: progressing solid tumors; conditions: phase I clinical trial, ref [34]–[36]; cited from earlier work
[25] = Phase 2 metabolic stability, human liver S9; format: in vitro ADME
Outline: (§4)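 Test compound (1 μM) dried under nitrogen, then incubated with human or mouse liver S9 in UGT reaction mix, shaken at 400 rpm. Stopped with ice-cold acetonitrile at 0, 5, 10, 20, 40 and 60 min. Temazepam internal standard added, then centrifuged; supernatant dried and reconstituted in acetonitrile for HPLC.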

[26] = tested on: NF90–8 cells; test: Mitochondrial plate-based assay; format: cell-based, human; conditions: APX2051 at 10 μM, APX3330 at 50 μM
Outline: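 Biolog S-1 Mitoplates activated with Assay Mix for at least 60 min at 37 °C. NF90–8 cells treated 24 h, then collected, counted, resuspended in kit buffer and plated at 5 × 10^4 cells/well. Read kinetically at 590 nm every 5 min for 4 h at 37 °C. Mean ± SEM, n = 2; 2-way ANOVA.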

[27] = Phase 2 metabolic stability, mouse liver S9; format: in vitro ADME
Outline: as §4

[28] = tested on: NF90–8 and Pa03C cells; test: Cell viability; format: cell-based, human; conditions: alamar blue, 24 h
[29] = tested on: Pa03C cells; test: NADP/NADPH assay; format: cell-based, human; conditions: 6 h
[30] = FaSSGF, fassgf or other biorelevant

T1 sequence (P27695 39-318 C138A): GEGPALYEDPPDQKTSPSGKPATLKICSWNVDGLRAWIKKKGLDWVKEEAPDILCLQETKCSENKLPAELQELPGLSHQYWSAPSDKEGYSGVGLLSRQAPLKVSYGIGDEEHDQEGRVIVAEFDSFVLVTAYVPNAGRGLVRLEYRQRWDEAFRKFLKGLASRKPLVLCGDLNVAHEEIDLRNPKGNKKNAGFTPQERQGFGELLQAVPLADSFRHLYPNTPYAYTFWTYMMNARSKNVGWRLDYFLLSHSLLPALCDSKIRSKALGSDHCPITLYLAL
Sequence of APE1 (P27695 whole entry): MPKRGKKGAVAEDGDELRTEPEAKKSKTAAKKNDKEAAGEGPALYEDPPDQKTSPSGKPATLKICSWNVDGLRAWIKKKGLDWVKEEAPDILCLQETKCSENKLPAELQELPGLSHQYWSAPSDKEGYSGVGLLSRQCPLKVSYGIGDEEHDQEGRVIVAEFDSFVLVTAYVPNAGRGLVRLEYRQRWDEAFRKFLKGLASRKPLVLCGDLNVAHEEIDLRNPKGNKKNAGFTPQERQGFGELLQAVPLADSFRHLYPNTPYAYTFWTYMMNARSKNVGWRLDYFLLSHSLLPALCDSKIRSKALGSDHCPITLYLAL
Sequence of Ref-1 (P27695 whole entry): as above

EC50 [1] | half-life at 1 µM [2] | clearance [3] | AUC(0-inf) [3] | Cmax [3] | half-life [3] | EC50 [4] | DNA Repair [6] | CLint scaled at 1 µM [7] | EC50 [9] | CLint scaled at 1 µM [10] | EC50 [14] | half-life at 1 µM [15] | CLint scaled at 1 µM [16] | solubility thermodynamic at 24 h [17, 30] | solubility thermodynamic at 24 h ([17]; FaSSIF) | solubility thermodynamic at 24 h ([17]; FeSSIF) | Papp A→B [18] | EC50 [19] | CLint scaled at 1 µM [21] | SMILES | other results
5.1 ± 0.3 µM | 163 min | 0.683 mL/min | 113 ng·h/mL | 27 ng/mL | 108 min | 14.5 ± 1.06 µM | Neg. | 19.3 mL/min/kg | 18.8 ± 1.35 µM | 2.9 mL/min/kg | 0.0078 mM | 34 min | 7.9 mL/min/kg | 95 µg/mL (≈ 267 µM) | 198 µg/mL (≈ 557 µM) | 558 µg/mL (≈ 1570 µM) | 33.7 ×10⁻⁶ cm/s | 0.0046 mM | 4.3 mL/min/kg | CCC/C(=C\C1=C(OC)C(=O)c2ccccc2C1=O)C(=O)N(CC)CC [APX2009, (E)‐N,N‐diethyl‐2‐[(3‐methoxy‐1,4‐dioxo‐1,4‐dihydronaphthalen‐2-yl)methylidene]pentanamide] | chemical stability in PKT vehicle, stressed ([5]; 60 °C for 4 h): formation of significant amount of the hydroquinone (HQ) of APX2053; chemical stability in PKT vehicle ([5]; room temperature after four days): acceptable stability; reduction in both NFκB and HIF1α activity: fold lower doses compared to APX3330 [8]: 2 – 11 fold; IC50 [11]: 0.0051 mM; peaks in waterLOGSY difference spectra [12]: consistent with interactions with Ref-1; EC50 [13]: 14.3 ± 0.25 µM; solubility thermodynamic [17]: 94 µg/mL (≈ 264 µM); efflux ratio [18]: 0.75; IC50 [19]: 4.3 µM; IC50 [20]: < 1000 nM
33.7 ± 2.81 µM | 509 min | 0.00833 mL/min | 77900 ng·h/mL | 8820 ng/mL | 228 min | 60.2 ± 4.13 µM | Neg. | 67.4 mL/min/kg | 54.5 ± 1.97 µM | 4.4 mL/min/kg | > 0.02 mM | 94 min | 14.2 mL/min/kg | 1 µg/mL (≈ 2.64 µM) | 671 µg/mL (≈ 1770 µM) | 448 µg/mL (≈ 1180 µM) | 5.2 ×10⁻⁶ cm/s | > 0.02 mM | 31.8 mL/min/kg | CCCCCCCCC/C(=C\C1=C(C)C(=O)C(OC)=C(OC)C1=O)C(=O)O [APX3330, reference compound] | peaks in waterLOGSY difference spectra [22]: consistent with interactions with Ref-1; potency in cell-based proliferation assays [23]: 50 to 75 µM; response rate [24]: 32%; CLint scaled at 1 µM [25]: 5.6 mL/min/kg; inhibition of mitochondrial function [26]: minimal effects; CLint scaled at 1 µM [27]: 21.6 mL/min/kg; IC50 [11]: 0.0393 mM; EC50 [13]: 55.1 ± 0.44 µM; solubility thermodynamic [17]: 496 µg/mL (≈ 1310 µM)
 | 25 min | 0.0217 mL/min | 25400 ng·h/mL | 5700 ng/mL | 126 min |  | Slight. Inhib. | 19 mL/min/kg |  | 1.9 mL/min/kg | 0.0143 mM | 132 min | 34.6 mL/min/kg | 760 µg/mL (≈ 2230 µM) | 1010 µg/mL (≈ 2960 µM) | 1200 µg/mL (≈ 3510 µM) | 39.7 ×10⁻⁶ cm/s | 0.0161 mM | 2.3 mL/min/kg | CCC/C(=C\C1=C(O)C(=O)c2ccccc2C1=O)C(=O)N(CC)CC [APX2053, (E)-N,N-diethyl-2-((3-hydroxy-1,4-dioxo-1,4-dihydronaphthalen-2-yl)methylene)pentanamide] | cell viability of reporter cells [28]: do not decrease the NFκB activity or affect cell viability; NADPH levels (ratio of NADPH/NADPt) [29]: does not show reduced NADPH levels; NFκB activity ([11]; NF90–8 and Pa03C, any of the doses tested): do not decrease; blocking Ref-1 activated TF activity (for NFκB) ([11]; tested up to 40 μM): ineffective; peaks in waterLOGSY difference spectra [12]: consistent with interactions with Ref-1; efflux ratio [18]: 1; IC50 [19]: 16 µM
 |  |  |  |  |  |  |  |  |  |  |  |  |  |  |  |  |  |  |  | CC(=O)Nc1sc2c(c1-c1nc3ccccc3s1)CCN(C(C)C)C2 [ARi3, reference compound] | decrease of Ref-1 endonuclease activity ([6]; 20 μM, positive control): 63%
